From ChEMBL document CHEMBL1155077, “Kinesin spindle protein (KSP) inhibitors. 9. Discovery of (2S)-4-(2,5-difluorophenyl)-n-[(3R,4S)-3-fluoro-1-methylpiperidin-4-yl]-2-(hydroxymethyl)-N-methyl-2-phenyl-2,5-dihydro-1H-pyrrole-1-carboxamide (MK-0731) for the treatment of taxane-refractory cancer” (J Med Chem, 2008)
pIC50: −log10 of the molar value. Active and inactive are the calls of the source. The rule behind the calls is not given here.

What was measured:
[1] = Toxicity in clr:NU/NU-nuBR mouse assessed as maximum tolerated dose after 24 hrs; format: organism-based; conditions: in vivo
Method in brief: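 Naive, non-xenografted mice, in a large cohort. Drug was given by continuous delivery from subcutaneously implanted osmotic minipumps over 24 h. The maximum tolerated dose was set with survival as the end point, and peripheral blood counts were followed to assess myelosuppression.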

[2] = Effect on […] formation in human […] cells assessed as mitotic spindles at 50 nM after 16 hrs by fluorescence microscopy; format: functional
Method in brief: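 A2780 cells grown in slide chambers, exposed 16 h to 5 or 50 nM compound or 0.1% DMSO. Fixed/permeabilized in PIPES buffer pH 6.8 with Triton X-100 and 4% formaldehyde, blocked with 2% BSA, stained with anti-α-tubulin (DM1, 12 h 4 °C), FITC secondary and Hoechst 33342; spindles viewed by fluorescence microscopy.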

KB-v = assay: Inhibition of tumor growth in human KB-v cells expressing MDR1 xenografted clr:NU/NU-nuBR mouse assessed as change in tumor volume at 20 mg/kg, ip administered qd x 5 dosing schedule relative to control; format: functional, organism-based; set-up: dose 20 mg/kg
Method in brief: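 Nude mice bearing contralateral sc KB-3-1 (2.5 million) and KB-v-1 (9 million) flank tumors, 250-500 mm³ at day 13-14, groups of 10-12. Paclitaxel 20 mg/kg/day ip in ethanol/Cremophor/saline (10:10:80), qd × 5. Volumes by calipers, (W² × L)/2, change from initial; % T/C versus control.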

[3] = biological target: Centromere-associated protein E (Homo sapiens, UniProt Q02224); assay: Inhibition of cloned human CENP-E
Sequence of Centromere-associated protein E (Q02224 whole entry, canonical isoform): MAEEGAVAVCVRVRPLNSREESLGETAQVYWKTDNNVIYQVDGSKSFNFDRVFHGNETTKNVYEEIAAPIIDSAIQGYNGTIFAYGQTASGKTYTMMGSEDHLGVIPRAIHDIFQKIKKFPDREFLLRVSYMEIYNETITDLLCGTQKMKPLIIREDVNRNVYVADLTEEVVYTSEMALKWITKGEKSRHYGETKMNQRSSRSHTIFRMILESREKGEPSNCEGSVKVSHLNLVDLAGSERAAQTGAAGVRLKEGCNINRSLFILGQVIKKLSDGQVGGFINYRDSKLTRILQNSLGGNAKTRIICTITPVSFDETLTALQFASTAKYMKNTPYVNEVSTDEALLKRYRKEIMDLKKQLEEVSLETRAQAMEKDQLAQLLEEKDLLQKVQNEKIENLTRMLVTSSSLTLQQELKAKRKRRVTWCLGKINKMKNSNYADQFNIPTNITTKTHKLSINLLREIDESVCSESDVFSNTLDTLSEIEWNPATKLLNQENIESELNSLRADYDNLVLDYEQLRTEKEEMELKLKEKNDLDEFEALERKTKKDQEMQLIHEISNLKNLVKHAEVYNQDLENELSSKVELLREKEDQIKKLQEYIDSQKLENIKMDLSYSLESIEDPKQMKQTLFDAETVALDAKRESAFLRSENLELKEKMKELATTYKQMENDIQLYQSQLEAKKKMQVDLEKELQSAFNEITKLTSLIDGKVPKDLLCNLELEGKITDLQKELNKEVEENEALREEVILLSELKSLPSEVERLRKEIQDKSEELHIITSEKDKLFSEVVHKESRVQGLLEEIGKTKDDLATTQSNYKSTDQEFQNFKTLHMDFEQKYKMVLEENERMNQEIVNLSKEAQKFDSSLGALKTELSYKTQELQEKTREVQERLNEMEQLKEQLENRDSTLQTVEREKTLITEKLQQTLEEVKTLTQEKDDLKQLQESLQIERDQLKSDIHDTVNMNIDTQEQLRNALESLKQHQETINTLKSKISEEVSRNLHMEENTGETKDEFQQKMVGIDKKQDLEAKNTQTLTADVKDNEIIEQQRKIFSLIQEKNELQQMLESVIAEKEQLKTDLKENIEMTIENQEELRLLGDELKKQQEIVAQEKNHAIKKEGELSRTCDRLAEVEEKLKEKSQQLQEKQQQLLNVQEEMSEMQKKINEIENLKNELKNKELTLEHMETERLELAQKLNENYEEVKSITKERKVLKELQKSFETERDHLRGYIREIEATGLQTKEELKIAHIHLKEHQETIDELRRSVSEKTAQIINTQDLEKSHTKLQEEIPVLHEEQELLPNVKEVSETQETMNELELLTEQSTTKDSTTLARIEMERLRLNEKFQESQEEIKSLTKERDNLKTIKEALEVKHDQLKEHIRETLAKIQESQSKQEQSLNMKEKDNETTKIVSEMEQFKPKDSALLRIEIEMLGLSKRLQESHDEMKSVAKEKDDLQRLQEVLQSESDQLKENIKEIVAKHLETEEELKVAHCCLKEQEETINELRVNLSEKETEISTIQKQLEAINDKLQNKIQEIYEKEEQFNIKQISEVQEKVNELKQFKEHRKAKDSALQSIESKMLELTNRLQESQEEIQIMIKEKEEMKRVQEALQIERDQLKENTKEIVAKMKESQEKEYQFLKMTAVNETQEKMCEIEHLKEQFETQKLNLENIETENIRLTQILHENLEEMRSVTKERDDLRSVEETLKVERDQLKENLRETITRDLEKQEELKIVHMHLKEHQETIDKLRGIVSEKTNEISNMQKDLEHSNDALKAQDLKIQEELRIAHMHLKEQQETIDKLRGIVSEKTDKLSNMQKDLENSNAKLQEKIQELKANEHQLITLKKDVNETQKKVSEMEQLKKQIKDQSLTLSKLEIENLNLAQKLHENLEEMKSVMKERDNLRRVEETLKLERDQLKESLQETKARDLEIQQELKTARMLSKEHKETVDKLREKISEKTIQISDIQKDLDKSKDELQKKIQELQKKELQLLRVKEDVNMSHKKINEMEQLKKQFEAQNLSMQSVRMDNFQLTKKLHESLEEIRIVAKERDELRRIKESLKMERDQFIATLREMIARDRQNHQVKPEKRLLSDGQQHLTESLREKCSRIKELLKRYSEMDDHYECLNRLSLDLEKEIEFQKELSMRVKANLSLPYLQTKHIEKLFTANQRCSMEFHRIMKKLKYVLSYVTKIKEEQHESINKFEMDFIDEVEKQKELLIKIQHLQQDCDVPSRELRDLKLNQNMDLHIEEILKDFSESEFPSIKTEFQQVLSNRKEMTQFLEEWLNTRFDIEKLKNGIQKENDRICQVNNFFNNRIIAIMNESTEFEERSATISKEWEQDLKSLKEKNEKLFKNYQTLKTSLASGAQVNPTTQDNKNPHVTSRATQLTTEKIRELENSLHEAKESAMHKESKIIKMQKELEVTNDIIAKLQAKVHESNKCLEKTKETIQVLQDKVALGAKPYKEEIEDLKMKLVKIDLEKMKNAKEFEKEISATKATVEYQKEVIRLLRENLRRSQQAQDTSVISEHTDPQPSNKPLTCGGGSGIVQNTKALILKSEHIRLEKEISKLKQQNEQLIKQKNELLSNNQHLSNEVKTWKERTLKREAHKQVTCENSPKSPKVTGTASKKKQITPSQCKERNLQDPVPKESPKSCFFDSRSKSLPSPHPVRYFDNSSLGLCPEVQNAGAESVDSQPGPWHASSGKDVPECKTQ

[4] = biological target: T1, Kinesin heavy chain isoform 5A (Homo sapiens, UniProt Q12840); assay: Inhibition of cloned human nKHC
T1 sequence (Q12840 whole entry): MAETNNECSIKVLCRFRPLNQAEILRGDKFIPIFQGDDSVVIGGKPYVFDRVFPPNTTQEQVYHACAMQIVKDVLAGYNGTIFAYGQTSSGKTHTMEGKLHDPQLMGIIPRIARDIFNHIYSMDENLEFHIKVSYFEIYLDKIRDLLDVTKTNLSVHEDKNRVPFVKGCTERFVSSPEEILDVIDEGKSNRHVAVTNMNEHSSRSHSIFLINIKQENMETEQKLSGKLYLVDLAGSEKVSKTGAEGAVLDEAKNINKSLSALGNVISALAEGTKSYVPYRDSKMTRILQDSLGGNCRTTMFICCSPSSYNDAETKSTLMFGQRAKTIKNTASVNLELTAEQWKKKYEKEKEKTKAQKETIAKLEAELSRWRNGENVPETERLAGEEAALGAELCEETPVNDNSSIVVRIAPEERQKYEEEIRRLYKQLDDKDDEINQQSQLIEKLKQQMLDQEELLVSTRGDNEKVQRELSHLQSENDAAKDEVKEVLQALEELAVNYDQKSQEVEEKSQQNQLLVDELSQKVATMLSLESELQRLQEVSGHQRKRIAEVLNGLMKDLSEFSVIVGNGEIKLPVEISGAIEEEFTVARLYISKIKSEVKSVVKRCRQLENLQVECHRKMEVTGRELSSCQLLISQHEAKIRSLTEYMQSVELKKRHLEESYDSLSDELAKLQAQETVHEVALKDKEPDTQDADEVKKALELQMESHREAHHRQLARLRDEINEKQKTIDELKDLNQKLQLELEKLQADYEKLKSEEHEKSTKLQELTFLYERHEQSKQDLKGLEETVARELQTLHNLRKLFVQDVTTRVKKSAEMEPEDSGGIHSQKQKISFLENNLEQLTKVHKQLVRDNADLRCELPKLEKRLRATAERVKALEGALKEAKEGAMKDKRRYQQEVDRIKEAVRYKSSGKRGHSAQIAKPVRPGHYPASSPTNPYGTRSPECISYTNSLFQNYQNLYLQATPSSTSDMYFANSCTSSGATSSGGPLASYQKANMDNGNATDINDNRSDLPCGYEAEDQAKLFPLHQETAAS

[5] = Ratio of IC50 for induction of mitotic arrest in human […] to IC50 for induction of mitotic arrest in […] human KB-V-1 cells; format: functional
Method in brief: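 Phospho-nucleolin mitotic-arrest assay in parental KB-3-1 and MDR1-overexpressing KB-V-1 cells (>500-fold higher MDR1 mRNA). Cells were treated in triplicate for 16 h across 10 000 to 0.1 nM (11-point, half-log series; 0.1% DMSO final). Total nucleolin was bead-captured from lysates and phospho-nucleolin detected by TG3 antibody plus a ruthenium-labelled secondary. Ratio = IC50 (KB-V-1) / IC50 (KB-3-1).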

PTX10 = assay: Inhibition of tumor growth in paclitaxel-resistant human PTX10 cells carries tubulin mutation xenografted clr:NU/NU-nuBR mouse assessed as change in tumor volume at 100 mg/kg, sc administered q4d x 3 dosing schedule relative to control

CN1CC[C@H](N(C)C(=O)N2CC(c3cc(F)ccc3F)=C[C@@]2(CO)c2ccccc2)[C@H](F)C1
MTD at 24 h [1]: 12 mg/kg | Activity [2]: 90% | Activity (KB-v): inactive | pIC50 [3]: < 4.30 | pIC50 [4]: < 4.30 | Ratio [5]: 4.5 | Activity (PTX10): Active
